According to ChEMBL document CHEMBL1158001, “Cytotoxic isoprenylated flavans of Broussonetia kazinoki” (1999):
In brackets after ≈: the same amount, converted by molar mass. *1 amine or outer side, *2 acyl side, *3 side chain or, on linkers, in order; H or OH if unused. Where a SMILES comes first, the peptide text is derived from it. Bridges are numbered along the chain shown (N, C = ends). Roman numbers before positions name the chains, in order. [ ]: non-standard residue; d: D form. Actinocin(1to9) = Cc1c2oc3c(C)ccc(C(=O)[*:2])c3nc-2c(C(=O)[*:1])c(N)c1=O; NMeV = CN[C@H](C(=O)O)C(C)C; Sar = CNCC(=O)O

Legend:
Ca-Ski = experiment: Cytotoxicity against human CaSki cells after 6 days by MTT assay; format: functional; details: 144 h, read-out: ED50 (the source's name)
Method in brief: (§1)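 Cells kept in DMEM with 10% FBS, 2 mM L-glutamine, penicillin and streptomycin. 1-3 × 10^3 cells/100 µL, attached 6 h, then fresh medium with a concentration series for 6 days at 37 °C in CO2, plus 10 mM HEPES pH 7.3. MTT (1 mg/mL in PBS) added for 4 h, formazan dissolved in DMSO, A550 read.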

SiHa = experiment: Cytotoxicity against human SiHa cells after 6 days by MTT assay; format: functional; details: for EC50: Homo sapiens, SiHa, 144 h, read-out: ED50 (the source's name); method in brief: as §1
HT-3 = experiment: Cytotoxicity against human HT-3 cells after 6 days by MTT assay; format: functional; details: for EC50: Homo sapiens, HT-3, 144 h, read-out: ED50 (the source's name); method in brief: as §1
[1] = Cytotoxicity against human PLC/PRF/5 cells after 6 days by MTT assay; format: functional; details: PLC-PRF-5, 144 h, read-out: ED50 (the source's name); method in brief: as §1
T-24 = experiment: Cytotoxicity against human T24 cells after 6 days by MTT assay; format: functional; details: T-24, 144 h, read-out: ED50 (the source's name); method in brief: as §1
212 (Mus musculus) = experiment: Cytotoxicity against mouse 212 cells after 6 days by MTT assay; details: 144 h, read-out: ED50 (the source's name)

| Compound | EC50 (Ca-Ski) [µg/mL] | EC50 (SiHa) [µg/mL] | EC50 (HT-3) [µg/mL] | ED50 (SiHa) [×10⁻⁴ ug/ml] | EC50 [1] [µg/mL] | ED50 (HT-3) [×10⁻⁴ ug/ml] | EC50 (T-24) [µg/mL] | EC50 (212 (Mus musculus)) [µg/mL] |
| --- | --- | --- | --- | --- | --- | --- | --- | --- |
| C=CC(C)(C)c1cc2c(cc1O)OC(c1cc(O)c3c(c1CC=C(C)C)CC(O)C(C)(C)O3)CC2 (stereo not given) | 8.2 (≈ 17.1 µM) | 9.3 (≈ 19.4 µM) | 9.3 (≈ 19.4 µM) |  |  |  |  |  |
| Oc1ccc(C2CCc3ccc(O)cc3O2)cc1 (stereo not given) | 17.4 (≈ 71.8 µM) | 8.9 (≈ 36.7 µM) | 11.6 (≈ 47.9 µM) |  |  |  |  |  |
| Cc1c2oc3c(C)ccc(C(=O)N[C@@H]4C(=O)N[C@H](C(C)C)C(=O)N5CCC[C@H]5C(=O)N(C)CC(=O)N(C)[C@@H](C(C)C)C(=O)O[C@@H]4C)c3nc-2c(C(=O)N[C@@H]2C(=O)N[C@H](C(C)C)C(=O)N3CCC[C@H]3C(=O)N(C)CC(=O)N(C)[C@@H](C(C)C)C(=O)O[C@@H]2C)c(N)c1=O [DACTINOMYCIN] (I: T[dV]P[Sar][NMeV] / II: T[dV]P[Sar][NMeV]; ester I:1-I:C, II:1-II:C; linker I:N-II:N via Actinocin(1to9)) | 0.0019 (≈ 0.00151 µM) |  |  | 8.1 | 0.0014 (≈ 0.00112 µM) | 5.6 | 0.0015 (≈ 0.00119 µM) |  |
| C=CC(C)(C)c1cc(CCCc2cc(O)c3c(c2CC=C(C)C)CCC(C)(C)O3)c(O)cc1O [KAZINOL D] |  |  | 3.6 (≈ 7.75 µM) |  | 3.3 (≈ 7.1 µM) |  |  | 7 (≈ 15.1 µM) |
| C=CC(C)(C)c1cc(CCCc2cc(O)c3c(c2CC=C(C)C)C=CC(C)(C)O3)c(O)cc1O [KAZINOL K] |  |  | 8.6 (≈ 18.6 µM) |  |  |  |  |  |
| C=CC(C)(C)c1cc2c(cc1O)OC(c1cc(CC=C(C)C)c(O)c(O)c1CC=C(C)C)CC2 (stereo not given) [KAZINOL Q] |  | 4.7 (≈ 10.2 µM) | 4.3 (≈ 9.29 µM) |  | 3.5 (≈ 7.57 µM) |  | 2.3 (≈ 4.97 µM) | 3.8 (≈ 8.21 µM) |
